Data taken from ChEMBL document CHEMBL4689842, “EUbOPEN Chemogenomics Library wave 1” (2021).

Tested on: Fibroblast
Test: Multiplex assay against human fibroblast
Assay type: toxicity, cell-based
In short: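 At seeding, live cells were stained with Hoechst33342, BioTracker Green Microtubule Cytoskeleton Dye, MitoTracker Red and Annexin V Alexa Fluor 680. After compound addition they were imaged on a CQ1 microscope at 37°C and 5% CO2, and CellPathfinder machine-learning gating sorted them into Hoechst high-intensity objects or normal cells, with normal cells further split into healthy, pyknosed or fragmented nuclei and pyknosed cells into mitotic or apoptotic. Tubulin, mitochondrial-mass and membrane-permeability phenotypes are given as per cents of cells with healthy nuclei.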

[1] = 12 h, 1 µM, compound concentration 1 uM, replicate 1
[2] = 12 h, 1 µM, compound concentration 1 uM, replicate 2
[3] = 12 h, 10 µM, compound concentration 10 uM, replicate 1
[4] = 12 h, 10 µM, compound concentration 10 uM, replicate 2
[5] = 24 h, 1 µM, compound concentration 1 uM, replicate 1
[6] = 24 h, 1 µM, compound concentration 1 uM, replicate 2
[7] = 24 h, 10 µM, compound concentration 10 uM, replicate 1
[8] = 24 h, 10 µM, compound concentration 10 uM, replicate 2

SMILES: Cc1nc(Nc2n[nH]c3c2CN(C(=O)N[C@H](CN(C)C)c2ccccc2)C3(C)C)c2sccc2n1 [PF-03758309]
- Population Apoptotic (%) [1]: 82%
- Population Fragmented Nuclei (%) [1]: 33%
- Population Healthy Nuclei (%) [1]: 48%
- Population Hoechst High Intensity Objects (%) [1]: 13%
- Population Membrane Permeable-Phenotype (%) [1]: 6%
- Population Mitochondria Different-Phenotype (%) [1]: 2%
- Population Mitotic Cells (%) [1]: 17%
- Population Normal (%) [1]: 86%
- Population Pyknosed Nuclei (%) [1]: 18%
- Population Tubulin-Different-Phenotype (%) [1]: 2%
- Total Cell Count [1]: 216
- Population Apoptotic (%) [2]: 60%
- Population Fragmented Nuclei (%) [2]: 54%
- Population Healthy Nuclei (%) [2]: 37%
- Population Hoechst High Intensity Objects (%) [2]: 28%
- Population Membrane Permeable-Phenotype (%) [2]: 0%
- Population Mitochondria Different-Phenotype (%) [2]: 13%
- Population Mitotic Cells (%) [2]: 40%
- Population Normal (%) [2]: 71%
- Population Pyknosed Nuclei (%) [2]: 8%
- Population Tubulin-Different-Phenotype (%) [2]: 13%
- Total Cell Count [2]: 83
- Population Apoptotic (%) [3]: 62%
- Population Fragmented Nuclei (%) [3]: 35%
- Population Healthy Nuclei (%) [3]: 51%
- Population Hoechst High Intensity Objects (%) [3]: 11%
- Population Membrane Permeable-Phenotype (%) [3]: 9%
- Population Mitochondria Different-Phenotype (%) [3]: 10%
- Population Mitotic Cells (%) [3]: 37%
- Population Normal (%) [3]: 88%
- Population Pyknosed Nuclei (%) [3]: 12%
- Population Tubulin-Different-Phenotype (%) [3]: 32%
- Total Cell Count [3]: 240
- Population Apoptotic (%) [4]: 40%
- Population Fragmented Nuclei (%) [4]: 57%
- Population Healthy Nuclei (%) [4]: 25%
- Population Hoechst High Intensity Objects (%) [4]: 39%
- Population Membrane Permeable-Phenotype (%) [4]: 0%
- Population Mitochondria Different-Phenotype (%) [4]: 20%
- Population Mitotic Cells (%) [4]: 60%
- Population Normal (%) [4]: 60%
- Population Pyknosed Nuclei (%) [4]: 16%
- Population Tubulin-Different-Phenotype (%) [4]: 33%
- Total Cell Count [4]: 98
- Population Apoptotic (%) [5]: 70%
- Population Fragmented Nuclei (%) [5]: 25%
- Population Healthy Nuclei (%) [5]: 53%
- Population Hoechst High Intensity Objects (%) [5]: 16%
- Population Membrane Permeable-Phenotype (%) [5]: 7%
- Population Mitochondria Different-Phenotype (%) [5]: 8%
- Population Mitotic Cells (%) [5]: 29%
- Population Normal (%) [5]: 83%
- Population Pyknosed Nuclei (%) [5]: 20%
- Population Tubulin-Different-Phenotype (%) [5]: 7%
- Total Cell Count [5]: 181
- Population Apoptotic (%) [6]: 75%
- Population Fragmented Nuclei (%) [6]: 59%
- Population Healthy Nuclei (%) [6]: 33%
- Population Hoechst High Intensity Objects (%) [6]: 28%
- Population Membrane Permeable-Phenotype (%) [6]: 0%
- Population Mitochondria Different-Phenotype (%) [6]: 10%
- Population Mitotic Cells (%) [6]: 25%
- Population Normal (%) [6]: 71%
- Population Pyknosed Nuclei (%) [6]: 6%
- Population Tubulin-Different-Phenotype (%) [6]: 0%
- Total Cell Count [6]: 82
- Population Apoptotic (%) [7]: 67%
- Population Fragmented Nuclei (%) [7]: 30%
- Population Healthy Nuclei (%) [7]: 54%
- Population Hoechst High Intensity Objects (%) [7]: 20%
- Population Membrane Permeable-Phenotype (%) [7]: 15%
- Population Mitochondria Different-Phenotype (%) [7]: 6%
- Population Mitotic Cells (%) [7]: 32%
- Population Normal (%) [7]: 79%
- Population Pyknosed Nuclei (%) [7]: 15%
- Population Tubulin-Different-Phenotype (%) [7]: 40%
- Total Cell Count [7]: 254
- Population Apoptotic (%) [8]: 100%
- Population Fragmented Nuclei (%) [8]: 48%
- Population Healthy Nuclei (%) [8]: 45%
- Population Hoechst High Intensity Objects (%) [8]: 34%
- Population Membrane Permeable-Phenotype (%) [8]: 11%
- Population Mitochondria Different-Phenotype (%) [8]: 22%
- Population Mitotic Cells (%) [8]: 0%
- Population Normal (%) [8]: 65%
- Population Pyknosed Nuclei (%) [8]: 6%
- Population Tubulin-Different-Phenotype (%) [8]: 44%
- Total Cell Count [8]: 92
